Results: ChEMBL document CHEMBL1154598, “7-Hydroxy-benzopyran-4-one derivatives: a novel pharmacophore of peroxisome proliferator-activated receptor alpha and -gamma (PPARalpha and gamma) dual agonists” (J Med Chem, 2009)
Active and inactive are the calls of the source. No cut-off for these calls is given here.

target: T1, Peroxisome proliferator-activated receptor gamma (Homo sapiens) (UniProt P37231); assay: Agonist activity at human PPARgamma expressed in HEK293 cells co-transfected with PPRE assessed as beta-galactosidase signal at 25 uM after 48 hrs by reporter gene assay relative to control; type: functional, cell-based
T1 sequence (whole entry): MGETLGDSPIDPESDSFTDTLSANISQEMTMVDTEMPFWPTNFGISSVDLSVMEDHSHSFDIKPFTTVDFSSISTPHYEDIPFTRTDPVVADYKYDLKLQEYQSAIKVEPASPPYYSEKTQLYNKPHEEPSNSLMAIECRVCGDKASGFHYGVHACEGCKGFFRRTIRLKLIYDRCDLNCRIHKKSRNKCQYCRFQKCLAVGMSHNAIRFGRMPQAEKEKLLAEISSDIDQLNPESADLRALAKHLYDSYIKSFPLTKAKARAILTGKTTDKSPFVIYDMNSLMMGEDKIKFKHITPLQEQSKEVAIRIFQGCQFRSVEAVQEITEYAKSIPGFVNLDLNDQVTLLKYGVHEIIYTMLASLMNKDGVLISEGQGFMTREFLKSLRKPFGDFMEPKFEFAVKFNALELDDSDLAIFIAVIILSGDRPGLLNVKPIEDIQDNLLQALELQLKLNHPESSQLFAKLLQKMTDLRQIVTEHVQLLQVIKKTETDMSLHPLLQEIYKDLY
Summary of the method: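 HEK293 cells were transfected with FuGENE 6 using a PPRE-luciferase reporter, pSG5-hPPARγ1 and a β-galactosidase control plasmid. After 24 h they were replated at 5 × 10⁴ cells/well, attached overnight, then treated for 48 h with 0.1% DMSO as vehicle. Luciferase was read, normalized to the β-gal signal and reported as fold activation over vehicle. Mean of two experiments in triplicate.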

| SMILES | fold change (FC) | Activity |
| --- | --- | --- |
| O=c1c(-c2ccc(F)cc2F)coc2cc(O)ccc12 | 13.8 |  |
| COc1ccc(-c2c(-c3ccc(O)cc3O)n[nH]c2C)cc1 | 2.2 |  |
| CCc1cc2c(=O)c(-c3ccc4c(c3)OCO4)c(C)oc2cc1O | 5.3 |  |
| O=c1c(-c2ccc3c(c2)OCCO3)coc2cc(O)ccc12 | 11.3 |  |
| COc1ccc(/C=C/C(=O)c2ccc(O)cc2O)cc1OC | 3.5 |  |
| COc1c(F)cc(F)cc1-c1coc2cc(O)ccc2c1=O | 7.5 |  |
| COc1ccc(/C=C/C(=O)c2ccc(O)cc2O)cc1 | 2.6 |  |
| COc1ccccc1-c1coc2cc(O)ccc2c1=O | 1.6 |  |
| COc1ccc(-c2coc3cc(O)ccc3c2=O)c(OC)n1 |  | inactive |
| COc1cc(-c2coc3cc(O)ccc3c2=O)cc(OC)c1OC |  | inactive |
| O=c1c(-c2ccc(O)c(O)c2)coc2cc(O)ccc12 | 7.5 |  |
| CCc1cc2c(=O)c(-c3ccc4c(c3)OCO4)c(C)oc2cc1OCC(=O)O | 2.3 |  |
| O=c1c(-c2ccc(Cl)cc2)coc2cc(O)ccc12 | 2.6 |  |
| COc1cccc(/C=C/C(=O)c2ccc(O)cc2O)c1 | 2.1 |  |
| COc1ccc(-c2coc3cc(O)ccc3c2=O)cc1OC | 10.5 |  |
| O=c1c(-c2cccc(OC(F)(F)F)c2)coc2cc(O)ccc12 | 2.1 |  |
| CCc1cc2c(=O)c(-c3ccc4c(c3)OCO4)coc2cc1O | 12.7 |  |
| COc1ccccc1/C=C/C(=O)c1ccc(O)cc1O | 1.1 |  |

| SMILES | fold change (FC) | Activity |
| --- | --- | --- |
| O=c1c(-c2cc(O)cc(O)c2)coc2cc(O)ccc12 | 7.4 |  |
| O=c1c(-c2ccc(C(F)(F)F)cc2)coc2cc(O)ccc12 | 4.4 |  |
| O=c1c(-c2ccc3c(c2)OCO3)coc2cc(OC3CCCCO3)ccc12 (stereo not given) | 9.4 |  |
| O=c1c(O)c(-c2ccc(O)c(O)c2)oc2cc(O)cc(O)c12 | 1.3 |  |
| COc1ccc(-c2oc3cc(O)ccc3c(=O)c2O)cc1OC | 2.4 |  |
| Oc1ccc(-c2n[nH]cc2-c2ccc3c(c2)OCO3)c(O)c1 |  | inactive |
| O=c1c(-c2ccc(O)cc2)coc2cc(O)cc(O)c12 | 3.4 |  |
| O=c1c(-c2cccc(OCc3ccccc3)c2)coc2cc(O)ccc12 |  | inactive |
| Oc1ccc(-c2n[nH]c(C(F)(F)F)c2-c2ccc(F)cc2)c(O)c1 | 3.9 |  |
| Cc1[nH]nc(-c2ccc(O)cc2O)c1-c1ccc(F)cc1 | 5.3 |  |
| COc1cc(-c2coc3cc(OC4CCCCO4)ccc3c2=O)cc(OC)c1OC (stereo not given) | 2.3 |  |
| COc1cc(-c2oc3cc(O)cc(O)c3c(=O)c2O)cc(OC)c1O | 1.2 |  |
| CCc1cc2c(=O)c(-c3ccc4c(c3)OCO4)c(C(F)(F)F)oc2cc1O |  | inactive |
| O=c1c(-c2cc(F)c(F)c(F)c2)coc2cc(O)ccc12 | 1.4 |  |
| Oc1ccc(-c2n[nH]cc2-c2ccc(F)cc2)c(O)c1 | 1.7 |  |
| O=c1c(-c2cccc(F)c2)coc2cc(O)ccc12 | 4.1 |  |
| O=C(/C=C/c1ccc(O)cc1)c1ccc(O)cc1O | 1.3 |  |
